# Results as given in ChEMBL document CHEMBL1147105, “In vitro and in vivo activities of PD 0305970 and PD 0326448, new bacterial gyrase/topoisomerase inhibitors with potent antibacterial activities versus multidrug-resistant gram-positive and fastidious organism groups” (2007).
# Tests used:
# Type in all cases: functional
# [1] = test system: Enterococcus faecium; experiment: Antibacterial activity against VanA-resistant Enterococcus faecium
# How it was run: (§1)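 Broth microdilution MIC per CLSI guidelines, incubated at 35°C. Cation-adjusted Mueller-Hinton broth for nonfastidious organisms and staphylococci. Streptococci tested in the same broth with 3% lysed horse blood. Anaerobes tested in supplemented Brucella broth inside an anaerobe chamber (5% CO2, 5% H2, 90% N2), read after 48 h. Strains were mainly recent clinical isolates with confirmed identity.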
# [2] = test system: Listeria monocytogenes; experiment: Antibacterial activity against Listeria monocytogenes
# How it was run: (§2)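 Broth microdilution MIC following CLSI guidelines, in cation-adjusted Mueller-Hinton broth containing 3% lysed horse blood, incubated at 35°C. Clinical isolates with identity confirmed. Reported as MIC range, MIC50 and MIC90.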
# [3] = test system: Legionella pneumophila; experiment: Antibacterial activity against Legionella pneumophila
# How it was run: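 Broth microdilution MIC per CLSI guidelines, run in buffered yeast extract α-ketoglutarate broth at 35°C and read after 48 h.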
# [4] = test system: Klebsiella aerogenes; experiment: Antibacterial activity against Enterobacter aerogenes
# How it was run: (§3)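 Broth microdilution MIC following CLSI guidelines, in cation-adjusted Mueller-Hinton broth, incubated at 35°C. Recent clinical isolates and reference strains, with identity confirmed by automated and standard microbiological methods. Results reported as MIC range, MIC50 and MIC90.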
# [5] = test system: Enterobacter cloacae; experiment: Antibacterial activity against Enterobacter cloacae; how it was run: as §3
# [6] = test system: Klebsiella pneumoniae; experiment: Antibacterial activity against Klebsiella pneumoniae; how it was run: as §3
# [7] = test system: Klebsiella pneumoniae; experiment: Antibacterial activity against beta-lactamase positive Klebsiella pneumoniae
# How it was run: (§4)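 MIC by CLSI broth microdilution for nonfastidious organisms, in cation-adjusted Mueller-Hinton broth incubated at 35°C.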
# [8] = test system: Morganella morganii; experiment: Antibacterial activity against Morganella morganii; how it was run: as §3
# [9] = test system: Proteus mirabilis; experiment: Antibacterial activity against Proteus mirabilis; how it was run: as §3
# [10] = test system: Burkholderia cepacia; experiment: Antibacterial activity against Burkholderia cepacia; how it was run: as §3
# [11] = test system: Pseudomonas aeruginosa; experiment: Antibacterial activity against Pseudomonas aeruginosa; how it was run: as §3
# [12] = test system: Stenotrophomonas maltophilia; experiment: Antibacterial activity against Stenotrophomonas maltophilia; how it was run: as §3
# [13] = test system: Fusobacterium sp.; experiment: Antibacterial activity against Fusobacterium sp.
# How it was run: (§5)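 Anaerobic broth microdilution MIC following CLSI guidelines, in supplemented Brucella broth. Run in an anaerobe chamber under 5% CO2, 5% H2 and 90% N2 at 35°C, and read after 48 h. Reported as MIC range, MIC50 and MIC90.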
# [14] = test system: Peptostreptococcus anaerobius; experiment: Antibacterial activity against Peptostreptococcus anaerobius; how it was run: as §5
# [15] = test system: Peptoniphilus asaccharolyticus; experiment: Antibacterial activity against Peptostreptococcus asaccharolyticus; how it was run: as §5
# [16] = test system: Streptococcus pyogenes; experiment: Antibacterial activity against Streptococcus pyogenes
# How it was run: (§6)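 Broth microdilution MIC following CLSI guidelines, in cation-adjusted Mueller-Hinton broth with 3% lysed horse blood. Plates incubated at 35°C. Clinical isolates and reference strains, with identity confirmed by standard microbiological methods.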
# [17] = test system: Clostridioides difficile; experiment: Antibacterial activity against Clostridium difficile; how it was run: as §5
# [18] = test system: Bacteroides thetaiotaomicron; experiment: Antibacterial activity against Bacteroides thetaiotaomicron; how it was run: as §5
# [19] = test system: Staphylococcus aureus; experiment: Antibacterial activity against oxacillin-resistant Staphylococcus aureus; how it was run: as §1
# [20] = test system: Staphylococcus epidermidis; experiment: Antibacterial activity against oxacillin-susceptible Staphylococcus epidermidis; how it was run: as §4
# [21] = test system: Staphylococcus saprophyticus; experiment: Antibacterial activity against Staphylococcus saprophyticus; how it was run: as §3
# [22] = test system: Staphylococcus warneri; experiment: Antibacterial activity against Staphylococcus warneri; how it was run: as §3
# [23] = test system: Alloiococcus otitis; experiment: Antibacterial activity against Alloiococcus otitidis
# How it was run: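 MIC by broth microdilution following CLSI guidelines, in cation-adjusted Mueller-Hinton broth with 3% lysed horse blood. Incubated at 35°C and read after 48 h. Reported as MIC range, MIC50 and MIC90.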
# [24] = test system: Streptococcus agalactiae; experiment: Antibacterial activity against Streptococcus agalactiae; how it was run: as §2
# [25] = test system: Streptococcus pneumoniae; experiment: Antibacterial activity against penicillin-susceptible Streptococcus pneumoniae; how it was run: as §1
# [26] = test system: Streptococcus pneumoniae; experiment: Antibacterial activity against penicillin-resistant Streptococcus pneumoniae; how it was run: as §1
# [27] = test system: Streptococcus pneumoniae; experiment: Antibacterial activity against levofloxacin-resistant Streptococcus pneumoniae; how it was run: as §1
# [28] = test system: Enterococcus faecalis; experiment: Antibacterial activity against VanA-resistant Enterococcus faecalis; how it was run: as §1
# [29] = test system: Prevotella corporis; experiment: Antibacterial activity against Prevotella corporis; how it was run: as §5
# [30] = test system: Prevotella sp.; experiment: Antibacterial activity against Prevotella sp.; how it was run: as §5
# [31] = test system: Neisseria meningitidis; experiment: Antibacterial activity against Neisseria meningitidis
# How it was run: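 MIC by broth microdilution in gonococcal broth, incubated at 35°C in 5% CO2. Reported as MIC range, MIC50 and MIC90.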
# [32] = test system: Streptococcus salivarius; experiment: Antibacterial activity against Streptococcus salivarius; how it was run: as §6
# [33] = test system: Streptococcus viridans; experiment: Antibacterial activity against Streptococcus viridans; how it was run: as §6
# [34] = test system: Staphylococcus aureus; experiment: Antibacterial efficacy against ciprofloxacin and methicillin-resistant Staphylococcus aureus SA2017 infected orally dosed CD1 mouse model
# How it was run: (§7)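 Sepsis model in female CD1 mice (6–8 weeks, 18–22 g). Lethal i.p. challenge (0.5 ml) at ≥100 median lethal doses. Streptococci were given in Todd-Hewitt broth; other organisms were given with 20% hog gastric mucin. A single oral gavage dose (0.5 ml, in 0.5% methylcellulose) was given at the time of challenge. The PD50 (mg/kg) was calculated by probit analysis.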
# [35] = test system: Staphylococcus aureus; experiment: Antibacterial efficacy against methicillin-susceptible Staphylococcus aureus UC76 infected orally dosed CD1 mouse model; details: UC76, po; how it was run: as §7
# [36] = test system: Staphylococcus aureus; experiment: Antibacterial efficacy against methicillin-resistant Staphylococcus aureus SA1417 infected orally dosed CD1 mouse model; how it was run: as §7
# [37] = test system: Streptococcus pyogenes; experiment: Antibacterial efficacy against Streptococcus pyogenes C203 infected orally dosed CD1 mouse model; details: C203, po; how it was run: as §7
# [38] = test system: Enterococcus faecalis; experiment: Antibacterial efficacy against Enterococcus faecalis MGH2 infected orally dosed CD1 mouse model; how it was run: as §7
# [39] = test system: Parabacteroides distasonis; experiment: Antimicrobial activity against Bacteroides distasonis
# How it was run: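 Anaerobic broth microdilution MIC following CLSI guidelines, in supplemented Brucella broth. Incubated at 35°C in a chamber under 5% CO2, 5% H2 and 90% N2. Read after 48 h.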
smiles,measurement,setting,value
C[C@H]1COc2c(N3CCN(C)CC3)c(F)cc3c(=O)c(C(=O)O)cn1c23.C[C@H]1COc2c(N3CCN(C)CC3)c(F)cc3c(=O)c(C(=O)O)cn1c23.O [LEVOFLOXACIN],MIC50,[1],64 µg/mL
same,MIC90,[1],64 µg/mL
same,MIC50,[2],1 µg/mL
same,MIC90,[2],1 µg/mL
same,MIC50,[3],0.008 µg/mL
same,MIC90,[3],0.015 µg/mL
same,MIC50,[4],1 µg/mL
same,MIC90,[4],32 µg/mL
same,MIC50,[5],0.06 µg/mL
same,MIC90,[5],1 µg/mL
same,MIC50,[6],0.06 µg/mL
same,MIC90,[6],0.5 µg/mL
same,MIC50,[7],0.5 µg/mL
same,MIC90,[7],32 µg/mL
same,MIC50,[8],0.125 µg/mL
same,MIC90,[8],16 µg/mL
same,MIC50,[9],0.125 µg/mL
same,MIC90,[9],2 µg/mL
same,MIC50,[10],4 µg/mL
same,MIC90,[10],16 µg/mL
same,MIC50,[11],1 µg/mL
same,MIC90,[11],64 µg/mL
same,MIC50,[12],1 µg/mL
same,MIC90,[12],4 µg/mL
same,MIC,[13],0.03 µg/mL
same,MIC,[14],0.125 µg/mL
same,MIC,[15],0.125 µg/mL
same,MIC50,[16],0.5 µg/mL
same,MIC90,[16],2 µg/mL
same,MIC50,[17],0.5 µg/mL
same,MIC90,[17],0.5 µg/mL
same,MIC50,[18],8 µg/mL
same,MIC90,[18],32 µg/mL
same,MIC50,[19],8 µg/mL
same,MIC90,[19],8 µg/mL
same,MIC,[20],0.25 µg/mL
same,MIC50,[21],0.25 µg/mL
same,MIC90,[21],0.5 µg/mL
same,MIC,[22],0.125 µg/mL
same,MIC50,[23],0.25 µg/mL
same,MIC90,[23],0.25 µg/mL
same,MIC50,[24],1 µg/mL
same,MIC90,[24],1 µg/mL
same,MIC50,[25],0.5 µg/mL
same,MIC90,[25],1 µg/mL
same,MIC50,[26],0.5 µg/mL
same,MIC90,[26],1 µg/mL
same,MIC50,[27],16 µg/mL
same,MIC90,[27],16 µg/mL
same,MIC,[28],16 µg/mL
same,MIC50,[29],1 µg/mL
same,MIC90,[29],2 µg/mL
same,MIC50,[30],1 µg/mL
same,MIC90,[30],2 µg/mL
same,MIC50,[31],0.008 µg/mL
same,MIC90,[31],0.008 µg/mL
same,MIC50,[32],1 µg/mL
same,MIC90,[32],1 µg/mL
same,MIC50,[33],1 µg/mL
same,MIC90,[33],1 µg/mL
same,MIC,[34],8 µg/mL
same,MIC,[35],0.125 µg/mL
same,ED50,[35]; read-out: PD50,4.6 mg/kg
same,MIC,[36],0.25 µg/mL
same,MIC,[37],0.5 µg/mL
same,ED50,[37]; read-out: PD50,17.7 mg/kg
same,MIC,[38],1 µg/mL
same,MIC50,[39],8 µg/mL
same,MIC90,[39],32 µg/mL
Cc1c(N2CC[C@@H]([C@H](C)N)C2)c(F)cc2c(=O)[nH]c(=O)n(C3CC3)c12,MIC50,[1],1 µg/mL
same,MIC90,[1],2 µg/mL
same,MIC50,[2],0.25 µg/mL
same,MIC90,[2],0.25 µg/mL
same,MIC50,[3],0.5 µg/mL
same,MIC90,[3],0.5 µg/mL
same,MIC50,[4],8 µg/mL
same,MIC90,[4],64 µg/mL
same,MIC50,[5],2 µg/mL
same,MIC90,[5],16 µg/mL
same,MIC50,[6],4 µg/mL
same,MIC90,[6],16 µg/mL
same,MIC50,[7],8 µg/mL
same,MIC90,[7],64 µg/mL
same,MIC50,[8],2 µg/mL
same,MIC90,[8],32 µg/mL
same,MIC50,[9],2 µg/mL
same,MIC90,[9],8 µg/mL
same,MIC50,[10],32 µg/mL
same,MIC90,[10],> 64 µg/mL
same,MIC50,[11],8 µg/mL
same,MIC90,[11],> 64 µg/mL
same,MIC50,[12],32 µg/mL
same,MIC90,[12],64 µg/mL
same,MIC,[13],0.125 µg/mL
same,MIC,[14],0.06 µg/mL
same,MIC,[15],0.06 µg/mL
same,MIC50,[16],0.03 µg/mL
same,MIC90,[16],0.03 µg/mL
same,MIC50,[17],2 µg/mL
same,MIC90,[17],8 µg/mL
same,MIC50,[18],16 µg/mL
same,MIC90,[18],32 µg/mL
same,MIC50,[19],0.25 µg/mL
same,MIC90,[19],0.5 µg/mL
same,MIC,[20],0.125 µg/mL
same,MIC50,[21],0.125 µg/mL
same,MIC90,[21],0.5 µg/mL
same,MIC,[22],0.125 µg/mL
same,MIC50,[23],0.008 µg/mL
same,MIC90,[23],0.008 µg/mL
same,MIC50,[24],0.015 µg/mL
same,MIC90,[24],0.03 µg/mL
same,MIC50,[25],0.03 µg/mL
same,MIC90,[25],0.06 µg/mL
same,MIC50,[26],0.03 µg/mL
same,MIC90,[26],0.06 µg/mL
same,MIC50,[27],0.06 µg/mL
same,MIC90,[27],0.06 µg/mL
same,MIC,[28],0.25 µg/mL
same,MIC50,[29],0.5 µg/mL
same,MIC90,[29],2 µg/mL
same,MIC50,[30],0.5 µg/mL
same,MIC90,[30],2 µg/mL
same,MIC50,[31],0.5 µg/mL
same,MIC90,[31],1 µg/mL
same,MIC50,[32],0.03 µg/mL
same,MIC90,[32],0.06 µg/mL
same,MIC50,[33],0.03 µg/mL
same,MIC90,[33],0.06 µg/mL
same,MIC50,[39],16 µg/mL
same,MIC90,[39],32 µg/mL
